Tests used:
Type in all cases: functional, cell-based
[1] = Cytotoxicity against human HONE1 cells after 72 hrs by methylene blue dye assay; details: HONE1, 72 h
How it was run: (§1)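 Log-phase cells seeded at 5000 cells/mL/well in 24-well plates, exposed to a range of compound concentrations for 72 h. Growth read by methylene blue dye staining. IC50 (50% growth inhibition versus untreated control) read graphically; mean ± standard deviation of three independent replicates. IC50 above 10 µM taken as non-cytotoxic. Etoposide and cisplatin served as positive controls.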

KB = test: Cytotoxicity against human KB cells after 72 hrs by methylene blue dye assay; how it was run: as §1
HT-29 = test: Cytotoxicity against human HT-29 cells after 72 hrs by methylene blue dye assay; details: HT-29, 72 h; how it was run: as §1

`CC1=CCC[C@H]2[C@@]1(C)[C@@H](OC(=O)c1ccccc1)[C@H](O)[C@]1(C)O[C@@]3(COC(=O)C3)C[C@H](OC(=O)c3cccnc3)[C@]21C` [SCUTEHENANINE B] showed an IC50 [1] of 3.5 µM, an IC50 (KB) of 4.7 µM and an IC50 (HT-29) of 5 µM.

For `COc1cc([C@@H]2c3cc4c(cc3[C@@H](O[C@@H]3O[C@@H]5CO[C@@H](C)O[C@H]5[C@H](O)[C@H]3O)[C@H]3COC(=O)[C@H]23)OCO4)cc(OC)c1O` [ETOPOSIDE], the IC50 [1] was 1.2 µM, the IC50 (KB) was 1.3 µM and the IC50 (HT-29) was 2.3 µM.

With `CC1=CCC[C@H]2[C@@]1(C)[C@@H](OC(=O)c1cccnc1)[C@H](OC(=O)c1ccccc1)[C@](C)(O)[C@]2(C)[C@H]1CC2=C(O1)C(=O)OC2` [SCUTEHENANINE D] the IC50 [1] was 4.1 µM, the IC50 (KB) was 2.8 µM and the IC50 (HT-29) was 6.4 µM.

With `CC1=CCC[C@H]2[C@@]1(C)[C@@H](O)[C@H](OC(=O)c1cccnc1)[C@](C)(O)[C@]2(C)/C=C/C1=CC(=O)OC1` [SCUTEHENANINE A] the IC50 [1] was 3.1 µM, the IC50 (KB) was 4.5 µM and the IC50 (HT-29) was 5.8 µM.

`C=C1CCC[C@H]2[C@@]1(C)[C@@H](OC(=O)c1ccccc1)[C@H](O)[C@]1(C)O[C@@]3(COC(=O)C3)C[C@H](OC(=O)c3cccnc3)[C@]21C` [SCUTEHENANINE C] showed an IC50 [1] of 3.4 µM, an IC50 (KB) of 2.9 µM and an IC50 (HT-29) of 5.3 µM.

Work on `CC(=O)O[C@H]1[C@H](OC(=O)c2cccnc2)[C@](C)(O)[C@](C)(/C=C/C2=CC(=O)OC2)[C@H]2CCC=C(C)[C@]12C` [6-O-ACETYLSCUTEHENANINE A] yielded an IC50 [1] of 3.7 µM, an IC50 (KB) of 3.2 µM and an IC50 (HT-29) of 5.2 µM.

`CC1=CCC[C@H]2[C@@]1(C)[C@@H](OC(=O)C(=O)C(C)C)[C@H](OC(=O)c1cccnc1)[C@](C)(O)[C@]2(C)/C=C/C1=CC(=O)OC1` gave an IC50 [1] of 4 µM, an IC50 (KB) of 4.2 µM and an IC50 (HT-29) of 5.5 µM.
